Screens from PubChem.
This is a sample that favours compounds with a hit; in the whole collection about 2.3% have one here.
DNMT1 inh – inhibitors of human DNMT1 | P26358 | DNMT1 molecular beacon, Hinp1I cleavage, fluorescence | inhibition (reported as % activation of signal), % at 10 µM | 360,000 compounds, 0.83% hits | AID 588458; in the data active = inhibition above about 50%
Scp1 inh – Scp-1 (human) phosphatase inhibition | AID 493091 | Q9GZU7 | 340,000 compounds, 0.88% hits | Recombinant Scp1, phosphopeptide, malachite green phosphate absorbance | inhibition, % at 20 µM;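 active = inhibition above about 50% at 20 µM, limit read from the data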;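 also: plate controls were DMSO wells with enzyme for no effect and wells lacking enzyme for full effect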
Target sequence (Q9GZU7 76-261 limits assumed): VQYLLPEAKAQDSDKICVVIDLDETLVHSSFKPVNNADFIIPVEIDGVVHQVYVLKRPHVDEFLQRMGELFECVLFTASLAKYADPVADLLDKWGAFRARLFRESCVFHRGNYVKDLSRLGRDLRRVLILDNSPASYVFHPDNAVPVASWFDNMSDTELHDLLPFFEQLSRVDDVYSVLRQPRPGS
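Test system: SCP-1 phosphatase catalytic domain, residues 76-261; measured by: colorimetric phosphate reagent with accelerator and stabiliser, absorbance at 630 nm; timing: enzyme reaction 45 min at room temperature, colour 5 min, stabilisation 30 min; also added: Phosphorylated 17-residue peptide substrate; compound dosing: one concentration, 20 µM, with 1.0% DMSO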
STEP inh – inhibitors of human striatal-enriched phosphatase STEP; P54829; recombinant STEP, OMFP fluorogenic substrate, fluorescence; inhibition, % at 20 µM; AID 588621; 360,000 compounds, 0.25% hits;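 active = inhibition at 20 µM, scaled per plate between control wells, above about 37%, limit read from the data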;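 also: 0% = DMSO with enzyme and substrate and 100% = substrate only without enzyme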
Target sequence (P54829 whole entry, looked up): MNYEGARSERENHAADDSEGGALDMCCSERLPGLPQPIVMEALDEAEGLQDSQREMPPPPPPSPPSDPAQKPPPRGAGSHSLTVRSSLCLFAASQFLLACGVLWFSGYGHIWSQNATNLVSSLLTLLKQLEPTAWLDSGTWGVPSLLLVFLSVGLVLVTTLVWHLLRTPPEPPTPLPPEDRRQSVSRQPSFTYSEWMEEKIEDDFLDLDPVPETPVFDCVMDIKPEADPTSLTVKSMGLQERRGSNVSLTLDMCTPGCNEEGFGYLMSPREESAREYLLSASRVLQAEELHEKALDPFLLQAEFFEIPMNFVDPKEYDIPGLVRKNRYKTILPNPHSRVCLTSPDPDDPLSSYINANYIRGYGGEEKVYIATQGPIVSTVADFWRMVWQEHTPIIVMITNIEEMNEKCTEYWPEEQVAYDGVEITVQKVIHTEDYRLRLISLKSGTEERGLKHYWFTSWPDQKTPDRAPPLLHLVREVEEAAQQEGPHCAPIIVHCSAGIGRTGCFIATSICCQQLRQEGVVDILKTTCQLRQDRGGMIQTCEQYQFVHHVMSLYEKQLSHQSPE
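System: isolated STEP enzyme; schedule: 20 min enzyme reaction at room temperature, protected from light; medium: Bis-Tris buffer pH 6.0, 2.5 mM DTT, 0.005% Tween 20; signal: fluorescence, 480/540 nm; dosing: single compound dose of 20 µM, 1% DMSO final; also added: OMFP substrate, 25 µM final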
SUMO1 PPI mod – alters human SUMO1 binding to SIM partners. AID 602429. P63165. 360,000 compounds, 0.33% hits. inhibition, % at 20 µM. SUMO1 binding to a labelled peptide, TR-FRET, 1 h; in the data active = inhibition above about 37%
LMPTP inh – LMPTP (human) inhibition; recombinant LMPTP-A, OMFP fluorogenic substrate, fluorescence intensity; inhibition, % at 20 µM; 360,000 compounds, 0.22% hits;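 active = compounds that cut the enzyme signal by at least half of the control window in the single-dose screen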;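 also: plate controls were DMSO wells with enzyme plus substrate for no effect and substrate without enzyme for full effect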
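Test system: LMPTP-A phosphatase enzyme; input: 0.625 nM LMPTP-A final; reagent: OMFP substrate, 400 µM final; compound dosing: 20 µM single dose, 3% DMSO; incubation: 50 min dark incubation at room temperature; measured by: endpoint fluorescence intensity from OMFP dephosphorylation; measure: % inhibition relative to no-enzyme and uninhibited control wells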
Rpn11 block – Rpn11 (human) deubiquitinase inhibition. O00487. human 26S proteasome, Ub4-pepOG fluorescence polarization; 20S core pre-blocked with epoxomicin. inhibition, % at 20 µM. 360,000 compounds, 0.59% hits;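 active = inhibition at 20 µM, scaled to each plate's controls, above about 33%, limit read from the data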
Scp1 confirm – Scp-1 (human) inhibition, single-dose confirmed | recombinant SCP-1 catalytic domain, phosphate release, malachite green absorbance | 2,500 compounds, 61% hits | shares compounds with Scp1 inh | inhibition, % at 20 µM | AID 540281;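 active = inhibition of at least 30% at 20 µM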;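 also: plate controls were DMSO with enzyme for no effect and buffer wells lacking enzyme for full effect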
MG interference – counter-screen for Scp-1 inhibitors: colorimetric interference | 2,500 tested, under 10 active | shares compounds with Scp1 inh | apparent inhibition (interference), % at 20 µM | AID 540313 | Colorimetric interference counterscreen, malachite green absorbance 630 nm;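 active = inhibition of at least 30% at 20 µM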;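 also: compounds added after enzyme reaction finished so only phosphate colour detection is probed; plate controls were DMSO wells with completed Scp-1 reaction for no effect and substrate wells lacking enzyme for full effect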
Scp-1 Tm shift – Scp-1 (human) binding by thermal shift | AID 540329 | Recombinant SCP1, Sypro Orange thermal shift Tm | 1,500 compounds, 25% hits | shares compounds with Scp1 inh | thermal shift relative to vanadate control, % at 40 µM;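 active = substances whose mean melting-temperature shift, as a percentage of the reference inhibitor's shift, reaches about 5.3%, limit read from the data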;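 also: 0% = Tm of DMSO wells and 100% = Tm with sodium orthovanadate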
DNMT1 confirm – confirmation of human DNMT1 inhibitors | shares compounds with DNMT1 inh | DNMT1 molecular beacon HinP1I cleavage, fluorescence | inhibition, % at 10 µM | 2,300 compounds, 8% hits | AID 602385;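 active = average inhibition of at least 30% in the single-concentration confirmation test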
Beacon interf – shows spectral interference in the DNMT1 beacon assay | activation (fluorescence interference), % at 10 µM | AID 602387 | shares compounds with DNMT1 inh | DNMT1 molecular beacon spectral interference counterscreen, fluorescence 485/520 | 2,300 compounds, 1% hits;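 active = activation of at least 30% at 10 µM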;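 also: DNMT1 catalytic domain with a HinP1I cleavage step and a FAM/dabcyl DNA beacon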
Rpn11 inh conf – confirmation of human proteasome Rpn11 inhibitors; shares compounds with Rpn11 block; purified human 26S proteasome, Ub4-pepOG fluorescence polarization; proteasome pretreated with epoxomicin; inhibition, % at 20 µM; 1,900 compounds, 29% hits
MMP-2 counter – counter-screen for RPN11 inhibitors: inhibition of human MMP-2. shares compounds with Rpn11 block. recombinant MMP-2, FRET peptide cleavage fluorescence. inhibition, % at 20 µM. 1,900 compounds, 4% hits. AID 602330;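 also: human MMP-2 activated beforehand with APMA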
Thrombin FP – thrombin (bovine) inhibition counter-screen; bovine thrombin cleavage of Ub4-pepOG, fluorescence polarization; AID 602333; shares compounds with Rpn11 block; 1,900 compounds, 13% hits; inhibition, % at 20 µM;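 active = mean inhibition at least 40% at 20 µM, or signal 3 deviations below plate average, so some actives read negative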;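 also: plate controls were thrombin with DMSO for no effect and buffer wells lacking thrombin for full effect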
STEP conf – confirmation of human STEP phosphatase inhibitors | shares compounds with STEP inh | recombinant STEP, OMFP fluorogenic substrate, fluorescence | inhibition, % at 20 µM | 520 compounds, 32% hits; call rule not given here;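 also: 0% = enzyme with substrate plus DMSO and 100% = substrate without enzyme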
* hit, by the source's call; · = no result shown; + = active, no number. Rule as the data show it, unless noted: active = inhibition above about 40%; inactive = the rest.

SMILES	DNMT1 inh	Scp1 inh	STEP inh	SUMO1 PPI mod	LMPTP inh	Rpn11 block	Scp1 confirm	MG interference	Scp-1 Tm shift	STEP conf	others
COc1cccc(-n2nnc3c(=O)n(CC(=O)Nc4ccccc4C)cnc32)c1	9	26	6	5	-1	20	·	·	·	·
Nc1nc(Nc2ccccc2Cl)cc(=O)[nH]1	-10	9	1	0	0	0	·	·	·	·
CC(/C=N/NC(=O)c1ccc(Br)cc1)=C\c1ccccc1	50*	94*	55*	-4	55*	19	89*	-3	-21	-2	DNMT1 confirm=1;Beacon interf=2
CC(=O)NC(C)c1nc2ccccc2n1CC(=O)NC(C)CCc1ccccc1 (stereo unspecified)	-3	-2	0	-1	0	3	·	·	·	·
Cc1c(CC(=O)O)c(=O)oc2c(C)c3occ(-c4ccc(Br)cc4)c3cc12	4	52*	69*	23	2	9	62*	-7	-17	6
CCOC(=O)C1(C)CCN1C(=O)c1cc2ccccc2s1 (stereo unspecified)	-1	·	-3	1	0	0	·	·	·	·
CCCc1cc(=O)oc2cc(OCC(=O)Nc3ccc(S(N)(=O)=O)cc3)ccc12	32	100*	69*	55*	84*	+	85*	-8	2	65*	Rpn11 inh conf=6;MMP-2 counter=67*;Thrombin FP=-10
O=C(N/N=C/c1cccnc1)c1ccc(NC(=O)c2cccc(Cl)c2)cc1	-12	70*	94*	61*	21	64*	72*	-12	8.4*	61*	Rpn11 inh conf=44*;MMP-2 counter=-8;Thrombin FP=-15
CCCCn1c(N)c(N(CC(C)C)C(=O)C2CC(=O)N(Cc3ccccc3)C2)c(=O)[nH]c1=O (stereo unspecified)	0	-2	-1	-1	-1	1	-16	-13	·	·
COc1cc(/C=N/NC(=O)c2ccccc2O)ccc1OCC(=O)Nc1ccccc1	0	63*	62*	11	38	40	70*	-11	-5	83*
CN(C)c1ccc(C(=O)OCC(=O)Nc2ccc(S(N)(=O)=O)cc2)cc1	7	99*	40*	58*	18	8	75*	-16	11*	101*
Cc1cccc(OC(C)C(=O)Nc2nccs2)c1 (stereo unspecified)	4	1	-2	5	-1	-2	·	·	·	·
COc1cc(-c2cc(=O)c3c(C)cc(O)cc3o2)cc(OC)c1OC	-7	5	4	7	-2	-6	·	·	·	·
COc1ccc(/C=C/C(=O)N(Cc2ccccc2)c2ccccn2)cc1OC	3	-5	0	2	-2	2	·	·	·	·
O=C(c1ccc([N+](=O)[O-])cc1)c1cc2ccc(O)cc2oc1=O	1	72*	53*	-29	22	6	55*	-5	5.7*	0
CCN1C(=NCCc2ccccn2)N[C@@H](c2cccc(F)c2)C(C(=O)OC)=C1C	3	0	2	5	-2	-10	·	·	·	·
O=C(O)Cc1cccc(=O)c(O)c1C(=O)O	86*	79*	68*	18	19	-12	54*	-9	6.3*	88*
Cc1ccc2[nH]c(=O)c(C(c3nnnn3CC3CCCO3)N3CCOCC3)cc2c1 (stereo unspecified)	2	-5	-5	-13	-1	2	·	·	·	·
O=C(c1ccc(S(=O)(=O)N2CCc3ccccc3C2)cc1)N1CCCCC1	3	3	-3	-3	-1	-8	·	·	·	·
Cc1nn(-c2ccc(F)cc2)c(Cl)c1/C=N/NC(=O)c1ccc(O)cc1	4	-4	0	11	1	-2	·	·	·	·
O=C(Nc1ccc2oc(-c3ccccc3)nc2c1)c1ccc2c(c1)OCCO2	-1	-12	-6	2	-1	1	·	·	·	·
COC(=O)c1ccc(C(=O)Nc2ccc3c(c2)C(=O)NC3=O)cc1	-4	75*	94*	95*	31	·	47*	-12	6.0*	2
Cc1ccc2oc(-c3cc(NC(=O)c4ncn[nH]4)ccc3O)nc2c1	50	85*	78*	15	43	23	81*	-8	0	-1
O=C(CSc1nnc2c(n1)[nH]c1ccc(F)cc12)NCc1ccc(F)cc1	5	65*	60*	-2	12	36	25	-10	·	-4
CCCOc1ccc(-c2nc(C#N)c(N3CCC(C(N)=O)CC3)o2)cc1	0	-11	6	-1	1	1	·	·	·	·
O=C(O)CSc1ncnc2c1sc1nc(-c3ccccc3)c3c(c12)CCC3	-1	78*	48*	31	2	30	53*	-11	-9	34
O=C(COc1c(CO)cc(Br)cc1CO)NC1CCCc2ccccc21 (stereo unspecified)	3	-5	-1	-3	-1	-2	·	·	·	·
Cn1ncc(Br)c1C(=O)N1CCCCCC1	2	3	-1	-4	0	1	·	·	·	·
O=C(COc1ccc(/C=N/NC(=O)c2ccccc2O)cc1)Nc1ccccc1	-4	65*	85*	1	67*	4	65*	2	-11	24*
